# Screening data (PubChem)
# A selection: hits, their analogues and other compounds. The true share with any hit is near 3.7%.
# KCNK9 inh = KCNK9 potassium channel inhibitors, primary screen, HEK293 cells, thallium flux; Potassium channel subfamily K member 9 (Homo sapiens), Q9NPC2; FluxOR thallium flux fluorescence; stronger effect = lower value; B-score at 10 µM; 1.2% of 310,000 active; AID 488922, 2010;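 active = ratio B-score over 3 SD below the library mean, with starting fluorescence within 5 SD of its mean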;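 also: negative B-score means less thallium flux so channel inhibition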
# hERG protect = hERG rescue from dofetilide block, primary screen, cell-based, CHO-hERG, FluxOR thallium flux, dofetilide IC70; Voltage-gated inwardly rectifying potassium channel KCNH2 (Homo sapiens), Q12809; dofetilide IC70 present; activation (rescue from dofetilide block), less the hit threshold, % at 10 µM; 0.51% of 310,000 active;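 active = activation above the mean of controls blocked by dofetilide plus 5 SD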;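 also: thallium influx through hERG after potassium depolarization seen as dye fluorescence rise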
# KCNQ1 inh = inhibitors of human KCNQ1 channel, primary screen, cell-based, thallium flux, high-throughput; Potassium voltage-gated channel subfamily KQT member 1 (Homo sapiens), P51787; CHO-K1 KCNQ1, FluxOR thallium flux fluorescence; stronger effect = higher value; B-score at 10 µM; 1.3% of 310,000 active; AID 2642, 2010;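 active = compounds whose thallium flux B-score, printed positive for inhibition, exceeds three library SD while starting fluorescence stays within three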;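 also: channel opened by potassium depolarization with thallium stimulus after 20 min compound exposure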
# KCNK3 block = human KCNK3 channel inhibitors, primary screen, CHO cells, FluxOR thallium flux, B-score; Potassium channel subfamily K member 3 (Homo sapiens), O14649; FluxOR fluorescence; stronger effect = lower value; B-score at 10 µM; 0.84% of 340,000 active; AID 602410, 2012;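 active = B-score under library mean minus 4 SD, starting fluorescence ratio at most library mean plus 5 SD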;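 also: more negative B-score means stronger inhibition of thallium flux through KCNK3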
# Target sequence (O14649 whole entry, looked up): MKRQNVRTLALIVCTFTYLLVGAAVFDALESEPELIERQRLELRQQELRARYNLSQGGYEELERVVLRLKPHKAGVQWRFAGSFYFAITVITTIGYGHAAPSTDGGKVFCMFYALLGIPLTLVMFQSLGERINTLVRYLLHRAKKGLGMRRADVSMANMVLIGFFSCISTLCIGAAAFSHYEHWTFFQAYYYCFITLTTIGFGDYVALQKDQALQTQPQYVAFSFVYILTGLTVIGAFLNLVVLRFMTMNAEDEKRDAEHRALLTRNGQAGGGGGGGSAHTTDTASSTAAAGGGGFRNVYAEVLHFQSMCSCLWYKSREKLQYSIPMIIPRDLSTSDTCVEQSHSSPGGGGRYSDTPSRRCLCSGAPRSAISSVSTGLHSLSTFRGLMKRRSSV
# Kir21 inh = inhibitors of mouse Kir2.1 inward-rectifier potassium channel. Inward rectifier potassium channel 2 (Mus musculus), P35561. HEK293-Kir2.1, FluxOR thallium flux fluorescence; stronger effect = lower value. B-score at 10 µM. 0.85% of 310,000 active. AID 1672, 2009;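 active = fluorescence ratio B-score at or below minus 3 SD of library scores, with starting-brightness B-score within 2 SD, cut at about -4.2 in these data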;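 also: channel flux triggered by added potassium and thallium sulfate stimulus; B-score of peak minus minimum fluorescence over baseline after thallium stimulus; more negative B-score means stronger Kir2.1 block with less thallium influx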
# KCNQ1 pot = potentiators or activators of KCNQ1 channel, primary screen, cell-based, thallium flux, high-throughput | Potassium voltage-gated channel subfamily KQT member 1 (Homo sapiens), P51787 | CHO-K1 KCNQ1, thallium flux FluxOR fluorescence; stronger effect = higher value | B-score at 10 µM | 0.35% of 310,000 active;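 active = fluorescence ratio B-score, a plate-corrected score, at least three library SD, with initial intensity B-score within 5 SD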
#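 Doses: Single concentration per compound, DMSO matched to controls | Test system: KCNQ1-transfected CHO-K1 cells | Timing: 90 min dye loading and 20 min compound exposure, both at room temperature | Measured by: Kinetic FluxOR thallium fluorescence, 10-s 1-Hz baseline, 110-s post-stimulus read | Medium: Assay buffer with matched DMSO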
# KCNQ1 block val = KCNQ1 potassium channel inhibitors, confirmation, cell-based, Tl flux, duplicate; KCNQ1 cell line, FluxOR thallium flux fluorescence; shares compounds with KCNQ1 inh; inhibition, % at 10 µM; 93% of 1,600 active;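 active = primary screen active, with duplicate mean exceeding buffer control mean plus 3 SD of buffer wells, cut at about 28% in these data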;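 also: 0% = buffer control ratio and 100% = XE991 inhibitor control ratio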
# CHO KCNQ1 ctr = thallium flux effects in parental CHO cells, counter-screen for KCNQ1 inhibitor project, cell-based, Tl flux; shares compounds with KCNQ1 inh; 21% of 1,600 active; fluorescence ratio (Tl flux) at 10 µM; parental CHO-K1, FluxOR thallium flux fluorescence ratio; stronger effect = lower value; zero means no signal rise above baseline;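 active = mean of duplicate thallium-flux fluorescence ratios in parental host cells more than 5 SD below the buffer control mean, cut at about 0.38 in these data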;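 also: ratio is peak minus minimum fluorescence divided by baseline fluorescence; actives read low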
# KCNQ1 APC inh = KCNQ1 channel inhibitors, confirmation, orthogonal assay, cell-based, automated electrophysiology; shares compounds with KCNQ1 inh; KCNQ1-CHO cells, automated patch clamp current; calls only at 10 µM; 20% of 490 active; AID 624120, 2012;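 active = KCNQ1 current drop exceeding 3 SD of negative control wells, seen in both duplicate runs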;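 also: steady state current during a 2 s step from -80 to +40 mV; negative values mean current inhibition and positive values mean potentiation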
# KCNQ2 inh = KCNQ2 channel inhibition, selectivity assay for KCNQ1 inhibitor project, cell-based. shares compounds with KCNQ1 inh. KCNQ2 cells, FluxOR thallium flux fluorescence. 71% of 1,600 active. AID 651746, 2012. inhibition, % at 10 µM;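 active = mean percent inhibition of the KCNQ2 thallium signal more than 5 SD above the buffer-only control wells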;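 also: KCNQ2 expressed in CHO cells; 0% = buffer control wells and 100% = XE-991 inhibitor control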
# KCNQ1 KCNE1 spec = KCNQ1/KCNE1 channel inhibition, selectivity assay for KCNQ1 inhibitor project, CHO-K1 cells, thallium flux, FluxOR | shares compounds with KCNQ1 inh | FluxOR thallium flux fluorescence | inhibition, % at 10 µM | 77% of 1,600 active | AID 652147, 2013;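 active = mean percent inhibition of duplicate wells above the buffer-only control mean plus 3 SD of those controls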;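 also: 0% = buffer only wells and 100% = XE-991 inhibitor control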
# Active calls of the source: *; i = inactive; x = no result shown; + = active, no number.
SMILES,KCNK9 inh,hERG protect,KCNQ1 inh,KCNK3 block,Kir21 inh,KCNQ1 pot,KCNQ1 block val,CHO KCNQ1 ctr,KCNQ2 inh,KCNQ1 KCNE1 spec,others
CCc1cc(Br)ccc1NC(=S)NCCc1ccccc1,i,-9,6*,i,-7.9*,i,65*,0.51,59%*,70%*,
CC1(C)Cc2ccccc2-c2nc(-c3ccccc3)oc(=O)c21,i,-14,10*,i,-1,i,102*,0.44,99%*,130%*,
CC(C)c1csc(CN2CCCC(CNC(=O)c3cccc4ccccc34)C2)n1 (configuration not stated),i,-10,i,i,-2.2,i,x,x,x,x,
O=c1[nH]c(SCc2c(Cl)cccc2Cl)nc2ccccc12,i,-22,i,i,-0.42,i,x,x,x,x,
COc1ccc(CC(=O)Nc2cccc(-c3nnc(-c4cccc(C)c4)o3)c2)cc1OC,i,-34,10*,i,0.82,i,144*,0.32*,132%*,98%*,
COc1ccccc1CCNC(=O)C(=O)NCC1CCCN1S(=O)(=O)c1ccccc1 (configuration not stated),i,-16,i,i,0.53,i,x,x,x,x,
COc1ccc(CCNc2ncnc3sc(C)cc23)cc1OC,i,-19,11*,i,-6.2*,i,133*,0.44,80%*,82%*,KCNQ1 APC inh=i
CN(c1ccccc1)S(=O)(=O)c1ccc(NC(=O)c2ccc(F)cc2)cc1,i,-3,7*,i,1.2,i,90*,0.45,117%*,131%*,KCNQ1 APC inh=i
COc1ccccc1N=Cc1c(C)[nH]n(-c2ccc(C)cc2C)c1=O,i,-21,i,i,-0.59,i,x,x,x,x,
OCc1ccccc1OCCCN1CCC(Cc2ccccc2)CC1,i,-12,i,i,0.79,i,x,x,x,x,
COc1ccc(S(=O)(=O)Nc2ccccc2C(=O)Nc2nc(-c3ccc(F)cc3)cs2)cc1OC,i,-20,9*,i,-0.82,i,166*,0.32*,89%*,+,
CC(=O)OCC(=O)[C@@]12OC(C)(C)O[C@@H]1C[C@H]1[C@@H]3C[C@H](F)C4=CC(=O)C=C[C@]4(C)[C@@]3(F)[C@@H](O)C[C@@]12C,i,1,i,x,0.96,i,x,x,x,x,
Cc1nnc(SCC(=O)NC2CCCCC2C)s1 (configuration not stated),i,-19,i,i,0.23,i,x,x,x,x,
CN(C)S(=O)(=O)c1cccc(COC(=O)CNC(=O)c2ccc(Br)o2)c1,x,x,x,i,x,x,x,x,x,x,
CN(CCCCCCCCCCN(C)C(=O)Oc1cccc([N+](C)(C)C)c1)C(=O)Oc1cccc([N+](C)(C)C)c1,x,x,x,i,x,x,x,x,x,x,
Cc1ccc(-n2cc(-c3ccccc3)c3c(N4CCOCC4)ncnc32)cc1,i,-12,12*,i,1.1,i,94*,0.42,107%*,134%*,KCNQ1 APC inh=i
CCOc1ccccc1OCCCC(=O)N(CC)CC(=O)Nc1ccc(NC(C)=O)cc1,i,-14,i,i,0.73,i,x,x,x,x,
CCOC(=O)c1c(C)nc2ccc(Cl)cc2c1-c1ccccc1,i,-10,7*,i,-3.2,i,122*,0.49,117%*,154%*,KCNQ1 APC inh=i
Cc1ccccc1OCC(=O)Nc1ccccc1C(=O)NC1CC1,i,-22,10*,i,0.81,i,92*,0.5,123%*,128%*,KCNQ1 APC inh=i
CCOc1ccc(NC(=O)CN(C)C(=O)c2c(-c3ccccc3)noc2C)cc1OCC,x,x,x,i,x,x,x,x,x,x,
COc1cccc(CNCc2ccc(OC)cc2OC)c1,i,-7,i,i,-1.9,i,x,x,x,x,
Brc1ccc(COc2ncnc3ccccc23)cc1,i,-9,9*,i,0.68,i,0,0.44,68%*,42%*,
CCCCCCNC(=O)C(C#N)c1nc2ccccc2nc1N1CCCC1 (configuration not stated),i,-8,9*,i,-2.2,i,+,0.2*,i,i,
OCCNc1c2ccccc2nc2c(F)c(F)c(F)c(F)c12,i,-14,6*,i,-0.94,i,84*,0.37*,105%*,101%*,
COc1cccc(CN2CCN(c3ccc(F)cc3)C2=O)c1,i,-1,i,i,1.3,i,x,x,x,x,
SMILES,KCNK9 inh,hERG protect,KCNQ1 inh,KCNK3 block,Kir21 inh,KCNQ1 pot,KCNQ1 block val,CHO KCNQ1 ctr,KCNQ2 inh,KCNQ1 KCNE1 spec,others
COc1ccc2[nH]c3c(c2c1)CCN1C(=O)C(CC(=O)NC(C)(C)C)C[C@H](C(=O)N2CCCCC2)[C@@]31C (some centres not stated),x,x,x,i,x,x,x,x,x,x,
CC(=O)c1c(C)n(CC(=O)NCc2ccco2)c2ccccc12,i,-14,10*,i,-3.3,i,33*,0.54,i,50%*,
CCN(CC)c1nc2ccccc2n(Cc2cccc(OC)c2)c1=O,i,-6,6*,i,0.05,i,109*,0.4,99%*,170%*,KCNQ1 APC inh=i
CC(C)N1CCc2c(sc(NC(=S)NC(=O)c3ccccc3)c2C#N)C1,i,-16,7*,i,-3.5,i,0,0.5,i,48%*,
O=C(Nc1ccncc1)Nc1cccc(Cl)c1,i,-23,7*,i,2.1,i,52*,0.48,i,46%*,
CCCc1nn(-c2ccccc2)c2c1C(c1cccs1)C(C#N)=C(N)O2 (configuration not stated),i,-4,7*,i,0.35,i,0,0.41,i,i,
